Measured values reported in ChEMBL document CHEMBL1124146, “Synthesis of the tumorigenic 3,4-dihydrodiol metabolites of dibenz[a,j]anthracene and 7,14-dimethyldibenz[a,j]anthracene” (1988).

Legend:
Format in all cases: functional
Mus musculus [1] = species on record: Mus musculus; experiment: Compound was tested at a dose of 400 nmol for the skin tumor initiating activity expressed as papillomas per mouse
Summary of the method: (§1)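 The initiator was applied topically to the shaved skin in 0.2 mL peroxide-free THF; controls received THF only. After 2 weeks, 3.4 nmol TPA in 0.2 mL acetone was given twice weekly. Papillomas were recorded weekly, with random histology. Means were compared by Student's t test.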

Mus musculus [2] = species on record: Mus musculus; experiment: Compound was tested at a dose of 400 nmol for the skin tumor initiating activity expressed as percent of mice with papillomas; summary of the method: as §1
Mus musculus [3] = species on record: Mus musculus; experiment: Compound was tested at a dose of 100 nmol for the skin tumor initiating activity expressed as papillomas per mouse; summary of the method: as §1
Mus musculus [4] = species on record: Mus musculus; experiment: Compound was tested at a dose of 100 nmol for the skin tumor initiating activity expressed as percent of mice with papillomas; summary of the method: as §1

Row | SMILES | Activity (Mus musculus [1]) | Activity (Mus musculus [2]) [%] | Activity (Mus musculus [3]) | Activity (Mus musculus [4]) [%]
1 | c1ccc2c(c1)ccc1cc3ccc4ccccc4c3cc12 [DIBENZO[A,J]ANTHRACENE] | 0.58 | 29 | – | –
2 | Cc1c2ccc3ccccc3c2c(C)c2c1ccc1ccccc12 | 17.3 | 97 | 8.4 | 97
3 | O[C@H]1[C@H]2O[C@H]2c2c(ccc3cc4ccc5ccccc5c4cc23)[C@@H]1O | 3.95 | 92 | – | –
4 | O[C@H]1C=Cc2c(ccc3cc4ccc5ccccc5c4cc23)[C@@H]1O | 0.65 | 39 | – | –
5 | Cc1c2ccc3c(c2c(C)c2c1ccc1ccccc12)C=C[C@H](O)[C@H]3O | 14.7 | 100 | 9.9 | 93
